Assay results reported in ChEMBL document CHEMBL1150430, “Flavonoids for controlling starch digestion: structural requirements for inhibiting human alpha-amylase” (J Med Chem, 2008).
pIC50: −log10 of the molar value.

How the values were obtained:
[1] = biological target: T1, Alpha-amylase 1A (Homo sapiens) (UniProt P0DUB6); experiment: (§1) Inhibition of human salivary alpha-amylase; details: concentration not given here
T1 sequence (whole entry): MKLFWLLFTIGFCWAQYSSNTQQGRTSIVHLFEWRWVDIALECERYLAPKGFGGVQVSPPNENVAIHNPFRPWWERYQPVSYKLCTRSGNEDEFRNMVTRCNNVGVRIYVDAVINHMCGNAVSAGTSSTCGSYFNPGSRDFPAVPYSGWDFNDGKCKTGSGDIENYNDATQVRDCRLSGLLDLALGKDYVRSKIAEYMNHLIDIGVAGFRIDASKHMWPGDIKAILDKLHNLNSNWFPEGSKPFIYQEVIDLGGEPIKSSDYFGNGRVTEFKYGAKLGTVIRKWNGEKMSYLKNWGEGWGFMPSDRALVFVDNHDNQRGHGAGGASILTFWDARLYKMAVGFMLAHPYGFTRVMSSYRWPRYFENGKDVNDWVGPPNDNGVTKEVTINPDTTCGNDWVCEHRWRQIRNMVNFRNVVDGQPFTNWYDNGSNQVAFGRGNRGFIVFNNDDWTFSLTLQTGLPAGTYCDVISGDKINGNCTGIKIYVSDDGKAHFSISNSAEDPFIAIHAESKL
Outline: (§2)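 Human salivary α-amylase (type IX-A), diluted in water on the day of use, preincubated 30 min with test compound in 50 mM NaH2PO4/50 mM NaCl/0.5 mM CaCl2/0.1% BSA, pH 6.0 (DMSO stocks). Reducing sugar by Nelson-Somogyi, A540; IC50 and maximum % inhibition.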

Alpha-amylase 1A = biological target: T2, Alpha-amylase 1A (Homo sapiens, UniProt P0DUB6); experiment: as §1; outline: as §2
T2 sequence (P0DUB6 whole entry): T1 sequence (whole entry)

Row | SMILES | inhibition [1] [%] | pIC50 (Alpha-amylase 1A)
1 | COc1cc(O)c2c(=O)c(O)c(-c3ccc(O)c(O)c3)oc2c1 | 8.1 | 
2 | COc1cc(O)c2c(=O)cc(-c3ccc(O)cc3)oc2c1 | 17.5 | 
3 | COc1cc(-c2oc3cc(O)cc(O)c3c(=O)c2O)ccc1O | 35.4 | 
4 | O=C1C[C@@H](c2ccc(O)cc2)Oc2cc(O)cc(O)c21 | 26.8 | 
5 | O=c1c(-c2ccc(O)cc2)coc2cc(O)cc(O)c12 | 25.1 | 
6 | O=c1cc(-c2ccc(O)c(O)c2)oc2cc(O)cc(O)c12 [LUTEOLIN] | 88.8 | 4.74
7 | O=c1c(-c2ccc(O)cc2)coc2cc(O)ccc12 | 23.3 | 
8 | O=c1c(O)c(-c2ccc(O)c(O)c2)oc2cc(O)cc(O)c12 [QUERCETIN] | 82.1 | 4.67
9 | O=c1c(O)c(-c2ccc(O)cc2)oc2cc(O)cc(O)c12 | 34.5 | 
10 | O=c1cc(-c2ccc(O)cc2)oc2cc(O)c(O)c(O)c12 [SCUTELLAREIN] | 98.4 | 5.02
11 | COc1ccc([C@@H]2CC(=O)c3c(O)cc(O)cc3O2)cc1O | 39.8 | 
12 | O=c1c(O)c(-c2cc(O)c(O)c(O)c2)oc2cc(O)cc(O)c12 [MYRICETIN] | 79 | 4.52
13 | Oc1cc(O)c2c(c1)O[C@H](c1ccc(O)c(O)c1)[C@H](O)C2 | 10.3 | 
14 | O=c1c(O)c(-c2ccc(O)c(O)c2)oc2cc(O)c(O)c(O)c12 [QUERCETAGETIN] | 97.6 | 4.99
15 | C[C@H]1O[C@H](O[C@H]2[C@H](O)[C@@H](O)[C@@H](O[C@H]3[C@H](O)[C@@H](O)[C@H](O)O[C@@H]3CO)O[C@@H]2CO)[C@H](O)[C@@H](O)[C@@H]1N[C@H]1C=C(CO)[C@@H](O)[C@H](O)[C@H]1O | 99.2 | 
16 | O=c1c(O)c(-c2ccc(O)c(O)c2)oc2cc(O)ccc12 [FISETIN] | 85.6 | 4.71
17 | COc1ccc(-c2cc(=O)c3c(O)cc(O)cc3o2)cc1O | 19.2 | 
18 | Oc1cc(O)c2c(c1)O[C@H](c1ccc(O)c(O)c1)[C@@H](O)C2 | 13.1 | 
19 | COc1ccc(-c2cc(=O)c3c(O)cc(O)cc3o2)cc1 | 14.1 | 
